Bioassay records deposited in PubChem BioAssay by Johns Hopkins Ion Channel Center.
A selection: hits, their analogues and other compounds. The true share with any hit is near 2.9%.
TRPC6 inhibitor = inhibitors of mouse TRPC6 channel | Q61143 | HEK293-TRPC6, membrane potential dye, ACh-evoked depolarization; hits give low values | B-score at 10 µM | hit rate 1.1% among 310,000;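 active means B-score under library mean minus 3 SD, initial fluorescence not abnormally high, positive integrated signal ratio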;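 further: B-score derived from integrated fluorescence ratio over the kinetic read; more negative B-score means stronger inhibition of depolarization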
TRPC4 act = TRPC4 (mouse) channel activation | Q9QUQ5 | HEK293 TRPC4beta/mu-opioid, Fluo4 calcium fluorescence; hits give high values | B-score at 10 µM | hit rate 0.49% among 310,000 | AID 2237;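 active means B-score above 5 SD of library B-scores, and initial fluorescence ratio not above library mean plus 5 SD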;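 further: positive B-score marks a calcium rise read as TRPC4 activation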
Target sequence (Q9QUQ5 whole entry, looked up): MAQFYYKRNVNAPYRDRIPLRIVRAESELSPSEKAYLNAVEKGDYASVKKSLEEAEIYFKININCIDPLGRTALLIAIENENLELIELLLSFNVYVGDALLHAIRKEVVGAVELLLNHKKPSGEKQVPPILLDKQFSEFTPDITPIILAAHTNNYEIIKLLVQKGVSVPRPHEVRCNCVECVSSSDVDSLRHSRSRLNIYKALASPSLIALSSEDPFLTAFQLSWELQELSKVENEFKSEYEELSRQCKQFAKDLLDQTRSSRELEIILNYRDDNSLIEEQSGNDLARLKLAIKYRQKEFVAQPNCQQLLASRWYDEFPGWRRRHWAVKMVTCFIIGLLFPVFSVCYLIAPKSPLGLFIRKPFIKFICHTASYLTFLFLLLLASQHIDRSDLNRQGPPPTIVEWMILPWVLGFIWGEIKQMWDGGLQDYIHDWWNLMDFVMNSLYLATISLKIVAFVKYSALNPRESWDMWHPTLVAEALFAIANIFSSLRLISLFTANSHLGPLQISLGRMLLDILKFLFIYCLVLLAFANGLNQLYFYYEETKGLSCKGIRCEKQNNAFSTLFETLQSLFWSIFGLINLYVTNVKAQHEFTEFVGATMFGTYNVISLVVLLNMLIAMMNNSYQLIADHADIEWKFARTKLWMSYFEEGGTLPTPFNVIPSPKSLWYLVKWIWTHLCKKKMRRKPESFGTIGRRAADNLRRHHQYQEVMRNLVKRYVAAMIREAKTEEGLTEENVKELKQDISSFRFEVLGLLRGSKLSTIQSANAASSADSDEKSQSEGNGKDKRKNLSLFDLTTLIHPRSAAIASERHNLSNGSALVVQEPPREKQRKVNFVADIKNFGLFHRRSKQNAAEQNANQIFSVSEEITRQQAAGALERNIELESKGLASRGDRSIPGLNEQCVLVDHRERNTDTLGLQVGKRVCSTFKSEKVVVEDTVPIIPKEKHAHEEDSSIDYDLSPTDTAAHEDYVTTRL
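Test system: HEK293 cells stably co-expressing mouse TRPC4beta and mu-opioid receptor | Schedule: Fluo4 dye loading 45 min at room temperature, 110 s recording | Measured by: Kinetic Fluo4 calcium fluorescence, 5 s baseline at 1 Hz | Evaluation: B score of integrated ratio | Controls: Buffer (low) and maximal DAMGO (high)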
TRPC4 block = blocks the mouse TRPC4 cation channel. B-score at 10 µM. hit rate 0.39% among 300,000. HEK293 TRPC4beta/mu-opioid, DAMGO-evoked Fluo4 calcium flux; hits give low values;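 active means B-score over 3 SD under the library average, no early fluorescence shift, positive overall ratio signal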
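Assay system: TRPC4beta/mu-opioid receptor HEK293 cell line; compound dosing: single concentration per test compound; detection: Fluo4 Ca2+ flux fluorescence; evaluation: per-well B score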
TRPC4 PAM = allosteric potentiators of mouse TRPC4 channel; HEK293 TRPC4beta/mu-opioid, DAMGO EC20, Fluo-4 Ca2+ flux; hits give high values; B-score at 10 µM; hit rate 0.42% among 310,000; AID 2227;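 active means B-score of calcium response area above 5 SD of library B-scores, with initial fluorescence ratio within 5 SD of library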;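 further: B-score of integrated fluorescence ratio over time as area under calcium response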
Kir21 block = Kir2.1 (mouse) channel inhibition; hit rate 0.85% among 310,000; HEK293-Kir2.1, FluxOR thallium flux fluorescence; hits give low values; B-score at 10 µM; AID 1672; P35561;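 active means fluorescence ratio B-score at or below minus 3 SD of library scores, with starting-brightness B-score within 2 SD, cut at about -4.2 in these data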;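 further: channel flux triggered by added potassium and thallium sulfate stimulus; B-score of peak minus minimum fluorescence over baseline after thallium stimulus; more negative B-score means stronger Kir2.1 block with less thallium influx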
TRPC6 activator = activators of mouse TRPC6 channel. Q61143. B-score at 10 µM. hit rate 0.13% among 310,000. HEK293-TRPC6 membrane potential dye fluorescence; hits give high values. AID 2550;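 active means B-score of the integrated fluorescence ratio above library mean plus 3 SD, and starting fluorescence ratio within library mean plus 5 SD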;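 further: higher score means more depolarization so channel activation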
TRPC4 sel inh 2 = second check of whether TRPC6 inhibitors also affect mouse TRPC4. shares compounds with TRPC6 inhibitor. HEK293 TRPC4/MOR, membrane potential dye fluorescence; channel activated by saturating DAMGO dose. inhibition, % at 10 µM. hit rate 42% among 920;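 active means compounds whose fluorescence signal differed from control wells by over 3 SD, either direction, in both duplicate plates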
TRPC4 spec = mouse TRPC4 off-target activity of TRPC6 inhibitors; shares compounds with TRPC6 inhibitor; HEK293 TRPC4/mu-opioid, membrane potential fluorescence; activity change, negative = inhibition, % at 10 µM; hit rate 61% among 920; AID 2777;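 active means rise or fall in signal beyond 3 SD of buffer-only wells in both replicate plates, either sign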;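 further: integrated kinetic ratio of fluorescence range over baseline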
HEK293 MPD ctr 2-1 = second check of TRPC6 inhibitor effects in parental HEK293 cells; hit rate 31% among 920; parental HEK293 membrane potential dye fluorescence; maximal acetylcholine challenge after compound addition; AID 2779; shares compounds with TRPC6 inhibitor; signal change vs control, % at 10 µM;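 active means membrane potential signal moving either way by over 3 SD of the maximum-effect control, in both duplicate plates, meaning non-specific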
HEK293 MPD ctr-1 = counter-screen for TRPC6 inhibitors: effect in parental HEK293 cells. hit rate 60% among 920. membrane potential signal change, % at 10 µM. shares compounds with TRPC6 inhibitor. parental HEK293 membrane potential dye fluorescence;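 active means membrane potential signal shifting up or down by more than 3 SD of buffer-only wells, on both duplicate plates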
HEK293 MPD ctr-2 = counter-screen for TRPC6 modulators: effect in parental HEK293 cells. membrane potential dye fluorescence. membrane potential signal change, % at 10 µM. shares compounds with TRPC6 inhibitor. AID 488924. hit rate 51% among 2,400;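 active means membrane potential signal moves up or down beyond 5 SD from buffer-only wells, on both duplicate plates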
HEK293 MPD ctr 2-2 = parental HEK293 nonspecific activity of TRPC6 modulators, second screen | shares compounds with TRPC6 inhibitor | membrane potential dye fluorescence; after compound, maximal acetylcholine stimulation | inhibition, % at 10 µM | hit rate 14% among 2,400 | AID 488926;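 active means membrane potential signal drops by more than 5 SD from the mean control signal, in both duplicate plates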;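 further: plate controls were acetylcholine ECmax control wells for no effect and buffer only wells for full effect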
TRPC4 ctr mod = selectivity of TRPC6 modulators against mouse TRPC4; hit rate 69% among 2,400; shares compounds with TRPC6 inhibitor; percent change from control (negative = decrease, positive = increase), % at 10 µM; AID 488927; HEK293 TRPC4/mu-opioid, membrane potential fluorescence;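 active means membrane potential signal moved up or down beyond 5 SD of buffer control wells, in both duplicate plates, actives on both sides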;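 further: plate controls were assay buffer wells for no effect and DAMGO maximal-effect wells for full effect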
TRPC4/MOR inh 2 = mouse TRPC4 off-target activity of TRPC6 modulators, second screen. inhibition, % at 10 µM. HEK293 TRPC4/mu-opioid, membrane potential dye fluorescence; stimulated with maximal-effect DAMGO. hit rate 55% among 2,400. shares compounds with TRPC6 inhibitor;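 active means drop in membrane potential signal beyond 5 SD of the control wells in both duplicate plates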;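 further: TRPC4 counter screen for TRPC6 hits run under conditions tuned for TRPC6 not TRPC4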
TRPC6 inh conf = confirmation of mouse TRPC6 inhibitors; hit rate 43% among 3,300; shares compounds with TRPC6 inhibitor; HEK293-TRPC6, membrane potential dye, ACh-evoked depolarization; inhibition, % at 10 µM;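 active means fluorescence ratio falls more than 5 SD below the full-stimulation control mean, in both duplicate runs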;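 further: integrated fluorescence ratio of peak minus minimum over baseline after agonist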
TRPC6 act conf = mouse TRPC6 activator confirmation; shares compounds with TRPC6 inhibitor; HEK293-TRPC6 membrane potential dye fluorescence, FDSS; hit rate 11% among 2,800; activation, % at 10 µM;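 active means ratio signal rise beyond 5 SD above unstimulated control wells' mean, seen in both duplicate runs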;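 further: plate controls were buffer EC0 wells for no effect and acetylcholine ECmax response for full effect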
An asterisk follows results filed as active; i = inactive; · = not tested or not shown.

SMILES	TRPC6 inhibitor	TRPC4 act	TRPC4 block	TRPC4 PAM	Kir21 block	TRPC6 activator	HEK293 MPD ctr-2	HEK293 MPD ctr 2-2	TRPC4 ctr mod	TRPC4/MOR inh 2	TRPC6 inh conf	TRPC6 act conf	others
COc1ccccc1-c1coc2c(CN3CCCC(C)C3)c(O)ccc2c1=O (centres undefined)	-5.9*	i	i	i	-0.43	i	i	i	i	i	i	i
CCn1c(=O)c2cc(C(=O)N(C)c3ccc(OC)cc3OC)sc2c2ccccc21	i	i	i	i	0.69	i	·	·	·	·	·	·
Cc1ccc(OCCCCCCN2CCNCC2)cc1	-6.7*	i	i	i	-1.6	i	·	·	·	·	i	i	TRPC4 sel inh 2=48%*;TRPC4 spec=0.1%*;HEK293 MPD ctr 2-1=i;HEK293 MPD ctr-1=7.4%*
CCOC(=O)C1CCN(C(=O)COc2ccc(N(C)S(=O)(=O)c3ccc(C)cc3)cc2)CC1	i	i	i	i	-0.02	i	·	·	·	·	·	·
O=C1c2cccc3cccc(c23)C(=O)N1CC1CCN(CC(O)COCc2ccc3c(c2)OCO3)CC1 (centres undefined)	-7.3*	i	i	i	-4.1	i	·	·	·	·	83%*	i	TRPC4 sel inh 2=19%*;TRPC4 spec=-28%*;HEK293 MPD ctr 2-1=33%*;HEK293 MPD ctr-1=-323%*
CCCC(CCC)C(=O)OC1C[C@H]2CC[C@@H](C1)[N+]2(C)C (some centres undefined)	-8.7*	i	i	i	-0.04	i	·	·	·	·	94%*	i	TRPC4 sel inh 2=i;TRPC4 spec=i;HEK293 MPD ctr 2-1=-30%*;HEK293 MPD ctr-1=i
COc1cccc(CN2CCC(C(=O)Nc3ccc(Oc4cccnc4)cc3)CC2)c1	i	i	i	i	-2.2	i	·	·	·	·	·	·
COc1ccc(-c2n[nH]c(C)c2-c2cc(OC)ccc2O)cc1	-6*	i	i	i	0.78	i	i	i	i	i	i	i
CCOC(=O)c1c(CSc2ccccc2)n(C)c2cc(Br)c(O)c(CN(C)C)c12	-5.9*	i	i	i	-1.2	i	i	i	i	56%*	44%*	i
COc1ccc(-c2noc(CN3CCCCC3c3nccn3C)n2)cc1 (centres undefined)	i	i	i	i	0.48	i	·	·	·	·	·	·
CCc1ccc(-c2cc(C)no2)cc1S(=O)(=O)NCc1ccccc1OC	i	i	i	i	0.84	i	·	·	·	·	·	·
CC(C)c1ccc2c(c1)C1(NN=C(c3ccccc3)S1)C(=O)N2 (centres undefined)	-5.7*	i	i	11*	0.95	i	-150%*	i	-33%*	75%*	46%*	i
O=C(c1ccc(S(=O)(=O)Cc2ccccc2F)c([N+](=O)[O-])c1)N1CCCCCC1	i	i	i	i	0.94	i	·	·	·	·	·	·
CCn1c2ccccc2c2cc(NC(=O)CNCc3ccccc3OC)ccc21	i	i	i	i	0.07	i	·	·	·	·	·	·
Cc1cc(/C=C2/C(=O)N(C)C(=S)N2C)ccc1N1CCCC1	i	i	i	i	5.6e-16	i	·	·	·	·	·	·
O=C(N/N=C\c1coc2ccccc2c1=O)c1ccco1	i	i	i	i	0.83	i	·	·	·	·	·	·
NNC(=O)c1ccc(N2CCc3ccccc32)c([N+](=O)[O-])c1	i	i	i	i	1.3	i	·	·	·	·	·	·
CCCn1nc([N+](=O)[O-])c(C(C#N)c2nc3ccccc3o2)c(Cl)c1=O (centres undefined)	-7.9*	i	-5*	i	-0.72	i	-217%*	i	-46%*	81%*	68%*	i
COc1ccc(-n2cc(CNC3CCC(O)CC3)c(-c3cccc(F)c3)n2)cc1 (centres undefined)	-8.3*	i	i	i	0.07	i	·	·	·	·	i	i	TRPC4 sel inh 2=i;TRPC4 spec=i;HEK293 MPD ctr 2-1=i;HEK293 MPD ctr-1=i
Cc1cc(C(=O)N/N=C/c2ccc([N+](=O)[O-])s2)n[nH]1	i	i	i	i	0.25	i	·	·	·	·	·	·
Cc1nc2nc(SCC(=O)NCCCN3CCCC(C)C3)nn2c(C)c1Cc1ccccc1Cl (centres undefined)	-6.7*	i	i	i	-0.5	i	i	i	i	i	49%*	·
CCN(c1ccccc1)S(=O)(=O)c1cccc(C(=O)N2CCN(S(=O)(=O)c3ccccc3)CC2)c1	-11*	i	i	i	0.58	i	·	·	·	·	i	·	TRPC4 sel inh 2=i;TRPC4 spec=i;HEK293 MPD ctr 2-1=i;HEK293 MPD ctr-1=i
Cc1cc(N2CCOCC2)nc2ccc(NC(=O)CCC(=O)N3CCCC(C)C3)cc12 (centres undefined)	-6*	i	i	i	0.97	i	-68%*	i	-18%*	36%*	i	i
Cc1cc(/C=C2\SC(=S)NC2=O)c(C)n1-c1ccc(O)cc1	i	i	i	i	-2.3	27*	450%*	i	70%*	i	i	126%*
